According to ChEMBL document CHEMBL1122501, “Potential antiatherosclerotic agents. 2. (Aralkylamino)- and (alkylamino) benzoic acid analogues of cetaben” (1983):
Several values for one entry are separate records, joined by “and”; a condition that tells them apart may be missing. Identical values can stand only once.

How the values were obtained:
[1] = target: T1, Sterol O-acyltransferase 1 (Rattus norvegicus) (UniProt O70536); assay: In vitro inhibitory activity against acyl coenzyme A:cholesterol acyltransferase (ACAT); set-up: concentration or dose not given beside the values; conditions: concentration not given here
T1 sequence (whole entry): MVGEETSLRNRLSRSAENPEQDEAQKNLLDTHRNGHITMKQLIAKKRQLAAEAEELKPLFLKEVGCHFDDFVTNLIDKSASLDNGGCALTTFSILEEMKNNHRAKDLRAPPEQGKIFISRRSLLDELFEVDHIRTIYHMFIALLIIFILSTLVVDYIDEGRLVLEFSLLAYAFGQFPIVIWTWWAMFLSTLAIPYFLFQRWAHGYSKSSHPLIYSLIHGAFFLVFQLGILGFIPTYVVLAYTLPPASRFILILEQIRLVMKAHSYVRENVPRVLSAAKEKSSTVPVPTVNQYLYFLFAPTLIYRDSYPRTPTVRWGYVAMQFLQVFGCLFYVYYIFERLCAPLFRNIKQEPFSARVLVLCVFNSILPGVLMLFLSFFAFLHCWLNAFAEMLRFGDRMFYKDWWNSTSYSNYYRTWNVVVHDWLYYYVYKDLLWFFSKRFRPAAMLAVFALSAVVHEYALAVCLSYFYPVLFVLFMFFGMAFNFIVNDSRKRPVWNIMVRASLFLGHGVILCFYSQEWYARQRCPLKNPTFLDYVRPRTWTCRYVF
Summary of the method: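 ACAT enzyme from rat adrenal homogenate in 0.2 M KH2PO4 buffer pH 7.4, 1000g 15 min 5 °C supernatant (microsomal fraction). Supernatant + BSA (50 mg/mL) + compound at final 5.2 μg/mL + buffer preincubated 10 min 37 °C; [14C]oleoyl-CoA (0.4 μCi) added, 30 min 37 °C. Lipids extracted, TLC; cholesteryl ester zone counted. Mean % inhibition vs no-compound control; Student's t test.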

Rattus norvegicus [2] = assay: In vivo triglyceride lowering activity, dosed at 0.03 % of the diet; format: functional
Summary of the method: (§1)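 Male CFE or CD-1 Sprague-Dawley rats, 140-150 g; 8 per control group, 4 per test group. Compound mixed into ground chow (w/w) via MeOH-CHCl3 (1:3) solution, solvent evaporated; controls got solvent-treated chow. Fed ad libitum 5 days, food intake monitored, killed fed and bled. Serum sterols and triglycerides by adapted autoanalyzer methods; mean percent of control, Student's t test.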

Rattus norvegicus [3] = assay: In vivo sterol lowering activity dosed at 0.10 % of the diet; format: functional; summary of the method: as §1
Rattus norvegicus [4] = assay: In vivo Triglyceride lowering activity at dose as 0.01 % of the diet; format: functional; summary of the method: as §1
Rattus norvegicus [5] = assay: In vivo triglyceride lowering activity dosed at 0.10 % of the diet; format: functional; summary of the method: as §1
Rattus norvegicus [6] = assay: In vivo Sterol lowering activity at dose as 0.01 % of the diet.; format: functional; summary of the method: as §1
Rattus norvegicus [7] = assay: In vivo Sterol lowering activity at dose as 0.03 % of the diet; format: functional; summary of the method: as §1
Rattus norvegicus [8] = assay: In vivo Triglyceride lowering activity at dose as 0.025 % of the diet; format: functional; summary of the method: as §1
Rattus norvegicus [9] = assay: In vivo Sterol lowering activity at dose as 0.025 % of the diet; format: functional; summary of the method: as §1
Rattus norvegicus [10] = assay: In vivo Sterol lowering activity at dose as 0.05 % of the diet; format: functional; summary of the method: as §1
Rattus norvegicus [11] = assay: In vivo triglyceride lowering activity dosed at 0.05 % of the diet; format: functional; summary of the method: as §1
Rattus norvegicus [12] = assay: In vivo Triglyceride lowering activity at dose as 0.03 % of the diet.; format: functional; summary of the method: as §1
Rattus norvegicus [13] = assay: In vivo Sterol lowering activity at dose as 0.10 % of the diet.; format: functional; summary of the method: as §1
Rattus norvegicus [14] = assay: In vivo triglyceride lowering activity, dosed at 0.01 % of the diet.; format: functional; summary of the method: as §1
Rattus norvegicus [15] = assay: In vivo triglyceride lowering activity, dosed at 0.10 % of the diet.; format: functional; summary of the method: as §1
Rattus norvegicus [16] = assay: In vivo Sterol lowering activity at dose as 0.03 % of the diet.; format: functional; summary of the method: as §1

Row | Structure (SMILES) | inhibition [1] [%] | serum triglycerides, percent of control (Rattus norvegicus [2]) [%] | serum sterol, percent of control (Rattus norvegicus [3]) [%] | Diet (Rattus norvegicus [4]) [%] | serum triglycerides, percent of control (Rattus norvegicus [5]) [%] | serum sterol, percent of control (Rattus norvegicus [6]) [%] | Diet (Rattus norvegicus [7]) [%] | Diet (Rattus norvegicus [8]) [%] | Diet (Rattus norvegicus [9]) [%] | Diet (Rattus norvegicus [10]) [%] | Diet (Rattus norvegicus [11]) | Diet (Rattus norvegicus [12]) [%] | serum sterol, percent of control (Rattus norvegicus [13]) [%] | Diet (Rattus norvegicus [14]) [%] | Diet (Rattus norvegicus [15]) [%] | serum sterol level, percent of control (Rattus norvegicus [16]) [%]
1 | CCCCCCCCCCCCCCCCCCCNc1ccc(C(=O)O)cc1 | – | – | 100 | – | <46 | – | – | <52 | 90 | 96 | <46% | – | – | – | – | –
2 | CCCCCCCCCCCCCCNc1ccc(C(=O)O)cc1 | – | – | 89 | – | <53 | – | – | <65 | 93 | 90 | <50% | – | – | – | – | –
3 | CCCCCCCCCCCCCCCNc1ccc(C(=O)OCC)cc1 | – | – | 86 | – | <62 | – | – | 88 | <91 | <84 | <76% | – | – | – | – | –
4 | O=C(O)c1ccc(NCCCc2ccccc2)cc1 | 18 | – | 81 | – | 68 | – | – | 64 | 81 | 75 | 51% | – | – | – | – | –
5 | CCCCCCCCCCCCCNc1ccc(C(=O)O)cc1 | – | – | <84 | – | <60 | – | – | <54 | 95 | <87 | <36% | – | – | – | – | –
6 | Cc1ccc(CCC(=O)Nc2ccc(C(=O)O)cc2)cc1 | 0 | – | – | – | – | 94 | 83 | – | – | – | – | 97 | 91 | 75 | 70 | –
7 | CCCCCCNc1ccc(C(=O)OCC)cc1 | – | – | – | – | – | – | – | – | 79 | 80 | 76% and 73% | – | 87 | – | 86 | –
8 | O=C(O)c1ccc(NCc2ccc(Cl)cc2)cc1 | – | – | 71 | – | 52 | 89 | 80 | – | – | – | – | 72 | – | 98 | – | –
9 | C=CCCCCCCCC/C=C/CCCNc1ccc(C(=O)O)cc1 | – | – | <80 | – | 88 | – | – | <71 | <86 | <81 | 79% | – | – | – | – | –
10 | CCCCCCCC/C=C\CCCCCCCCNc1ccc(C(=O)O)cc1 | – | – | <75 | – | <63 | – | – | <72 | <88 | 85 | <58% | – | – | – | – | –
11 | O=C(O)c1ccc(NCCCc2ccc(F)cc2)cc1 | 16 | – | – | – | 61 | 83 | 82 | – | – | – | – | 90 | 82 | 94 | – | –
12 | CCCCCCCCCC/C=C/CCCNc1ccc(C(=O)O)cc1 | – | – | <79 | – | 83 | – | – | 86 | <84 | <82 | <83% | – | – | – | – | –
13 | CCCCCCCCC/C=C/CCCNc1ccc(C(=O)O)cc1 | – | – | <79 | – | 75 | – | – | 85 | <86 | <83 | 97% | – | – | – | – | –
14 | CCCCCCCC/C=C\CCCCCCCCNc1ccc(C(=O)OCC)cc1 | – | – | <96 | – | 77 | – | – | <68 | <95 | 99 | <57% | – | – | – | – | –
15 | CCCCCCCCCCCCCCCCCCNc1ccc(C(=O)O)cc1 | – | – | <82 | – | <60 | – | – | <70 | <86 | 94 | <71% | – | – | – | – | –
16 | O=C(CCCCCc1ccc(Cl)cc1)Nc1ccc(C(=O)O)cc1 | 18 | – | – | – | – | 86 | – | – | – | – | – | 104 | 99 | 96 | 90 | 93
17 | CCOC(=O)c1ccc(NC(=O)/C=C/c2ccc(Cl)cc2)cc1 | 51 | – | – | – | – | 98 | – | – | – | – | – | 110 | 107 | 104 | 80 | 107
18 | O=C(O)c1ccc(NCCCc2ccc([N+](=O)[O-])cc2)cc1 | 18 | – | – | – | – | 98 | – | – | – | – | – | 75 | 96 | 78 | 83 | 91
19 | O=C(O)c1ccc(N(CCCc2ccc(Cl)cc2)CCCc2ccc(Cl)cc2)cc1 | 33 | – | – | – | – | 98 | – | – | – | – | – | 91 | 98 | 126 | 85 | 84
20 | O=C([O-])c1ccc(NCc2ccc(Cl)cc2)cc1.[Na+] | – | 61 | – | – | 67 | 91 | 90 | – | – | – | – | – | 83 | 70 | – | –
21 | CCCCCCCCCCCCNc1ccc(C(=O)O)cc1 | – | <40 | <89 | <51 | <32 | – | – | – | <86 | <80 | – | – | – | – | – | –

Further lines, with some results ahead:

Row | inhibition [1] [%] | Structure (SMILES) | serum triglycerides, percent of control (Rattus norvegicus [2]) [%] | serum sterol, percent of control (Rattus norvegicus [3]) [%] | Diet (Rattus norvegicus [4]) [%] | serum triglycerides, percent of control (Rattus norvegicus [5]) [%] | serum sterol, percent of control (Rattus norvegicus [6]) [%] | Diet (Rattus norvegicus [7]) [%] | Diet (Rattus norvegicus [8]) [%] | Diet (Rattus norvegicus [9]) [%] | Diet (Rattus norvegicus [10]) [%] | Diet (Rattus norvegicus [11]) | Diet (Rattus norvegicus [12]) [%] | serum sterol, percent of control (Rattus norvegicus [13]) [%] | Diet (Rattus norvegicus [14]) [%] | Diet (Rattus norvegicus [15]) [%] | serum sterol level, percent of control (Rattus norvegicus [16]) [%]
22 | 31 | O=C(O)c1ccc(NCCCCCCc2cccs2)cc1 | 63 | 76 | 58 | 57 | 90 | 83 | – | – | – | – | – | – | – | – | –
23 | < 40 | CCCCCCCCCC/C=C/CCCNc1ccc(C(=O)OCC)cc1 | – | <86 | – | 83 | – | – | 90 | <86 | 94 | 77% | – | – | – | – | –
24 | < 50 | C=CCCCCCCCC/C=C/CCCNc1ccc(C(=O)OCC)cc1 | – | <85 | – | 64 | – | – | 90 | <87 | <85 | 76% | – | – | – | – | –
25 | < 24 | CCCCCCCCNc1ccc(C(=O)O)cc1 | – | 90 | – | <67 | – | – | 91 | 101 | 97 | 88% | – | – | – | – | –
26 | < 51 | CCCCCCCCC/C=C/CCCNc1ccc(C(=O)OCC)cc1 | 75 | <83 | 78 | 79 | – | – | – | <88 | <85 | – | – | – | – | – | –
27 | 19 | CCOC(=O)c1ccc(NCCCc2ccc([N+](=O)[O-])cc2)cc1 | – | 85 | – | – | 85 | 81 | – | – | – | – | 84 | – | 81 | 73 | –
28 | 17 | O=C(OCC(O)CO)c1ccc(NCCCc2ccc(Cl)cc2)cc1 (configuration not stated) | – | 81 | – | 57 | 97 | 88 | – | – | – | – | 63 | – | 78 | – | –
29 | 50 | CCOC(=O)c1ccc(NCCCc2cccc(Br)c2)cc1 | 60 | – | – | – | 84 | 84 | – | – | – | – | – | 94 | 74 | 63 | –
30 | 9 | CCOC(=O)c1ccc(NCCCc2ccccc2[N+](=O)[O-])cc1 | – | – | 70 | – | 93 | – | – | – | – | – | 83 | 89 | – | 68 | 96
31 | 42 | CCOC(=O)c1ccc(NC(=O)CCCCCc2ccc(Cl)cc2)cc1 | – | – | – | – | 93 | – | – | – | – | – | 95 | 99 | 96 | 104 | 101
